In ChEMBL document CHEMBL3526002, “Tissue distribution and identification of radioactivity components at elimination phase after oral administration of [¹⁴C]CS-1036, an α-amylase inhibitor, to rats” (Drug Metab Dispos, 2013):

Assays:
Design in all cases: dose 5 mg/kg, dosed compound name [14C]CS-1036, route oral
Details in all cases: in vivo
[1] = system: Blood; test: Drug uptake in albino F344/DuCrlCrlj rat blood at 5 mg/kg, po after 8 hrs by liquid scintillation counting; assay type: ADME, organism-based
Procedure, shortened: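 Male rats (159–167 g; n = 3) received a single oral dose of [14C]CS-1036 at 5 mg/kg. Blood was drawn from the abdominal aorta at 1, 4, 8, 24, 72, 168 and 336 h. Radioactivity was counted by LSC with external-standard efficiency correction. Results are expressed as ng equivalent/ml from the specific activity and sample volume; mean + S.D.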

[2] = system: Pancreas; test: Drug uptake in albino F344/DuCrlCrlj rat pancreas at 5 mg/kg, po after 8 hrs by liquid scintillation counting; assay type: ADME, organism-based
[3] = system: Aorta; test: Drug uptake in albino F344/DuCrlCrlj rat aorta at 5 mg/kg, po after 8 hrs by liquid scintillation counting; assay type: ADME, organism-based
[4] = system: Cerebrum; test: Drug uptake in albino F344/DuCrlCrlj rat cerebrum assessed as ng equivalent of CS-1036 at 5 mg/kg, po after 1 hr by liquid scintillation counting; assay type: ADME, organism-based
Procedure, shortened: (§1)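 Single oral [14C]CS-1036 at 5 mg/kg was given to male rats (159–167 g; n = 3). Cerebrum was collected after aortic bleeding at 1, 4, 8, 24, 72, 168 or 336 h, weighed, and homogenized in 2 volumes of saline. A 0.5 ml aliquot was solubilized in Soluene-350 and counted by LSC with external-standard correction. Results are in ng equivalent/g tissue from specific activity and sample weight.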

[5] = system: Heart; test: Drug uptake in albino F344/DuCrlCrlj rat heart assessed as ng equivalent of CS-1036 at 5 mg/kg, po after 1 hr by liquid scintillation counting; assay type: ADME, organism-based
[6] = system: Small intestine; test: Drug uptake in albino F344/DuCrlCrlj rat small intestine assessed as ng equivalent of CS-1036 at 5 mg/kg, po after 1 hr by liquid scintillation counting; assay type: ADME, organism-based
[7] = system: Blood; test: Drug uptake in albino F344/DuCrlCrlj rat blood assessed as ng equivalent of CS-1036 at 5 mg/kg, po after 4 hrs by liquid scintillation counting; assay type: ADME, organism-based
Procedure, shortened: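 Male F344/DuCrlCrlj rats (159–167 g; n = 3 per time point) received a single oral dose of [14C]CS-1036 at 5 mg/kg. Blood was taken from the abdominal aorta at 1, 4, 8, 24, 72, 168 and 336 h. Radioactivity was counted by LSC with external-standard efficiency correction. Results were converted to ng equivalent of CS-1036/ml using specific activity and sample volume, and reported as mean + S.D.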

[8] = system: Cerebrum; test: Drug uptake in albino F344/DuCrlCrlj rat cerebrum assessed as ng equivalent of CS-1036 at 5 mg/kg, po after 72 hrs by liquid scintillation counting; assay type: ADME, organism-based; procedure, shortened: as §1
[9] = system: Liver; test: Drug uptake in albino F344/DuCrlCrlj rat liver assessed as ng equivalent of CS-1036 at 5 mg/kg, po after 4 hrs by liquid scintillation counting; assay type: ADME, organism-based
[10] = system: Spleen; test: Drug uptake in albino F344/DuCrlCrlj rat spleen assessed as ng equivalent of CS-1036 at 5 mg/kg, po after 4 hrs by liquid scintillation counting; assay type: ADME, organism-based
[11] = system: Cerebellum; test: Drug uptake in albino F344/DuCrlCrlj rat cerebellum at 5 mg/kg, po after 24 hrs by liquid scintillation counting; assay type: ADME, organism-based
[12] = Drug uptake in albino F344/DuCrlCrlj rat pituitary gland at 5 mg/kg, po after 24 hrs by liquid scintillation counting; assay type: ADME, organism-based
[13] = system: Aorta; test: Drug uptake in albino F344/DuCrlCrlj rat aorta assessed as ng equivalent of CS-1036 at 5 mg/kg, po after 336 hrs by liquid scintillation counting; assay type: ADME, organism-based
[14] = Drug uptake in albino F344/DuCrlCrlj rat epididymis assessed as ng equivalent of CS-1036 at 5 mg/kg, po after 336 hrs by liquid scintillation counting; assay type: ADME, organism-based
[15] = Drug uptake in albino F344/DuCrlCrlj rat testis at 5 mg/kg, po after 24 hrs by liquid scintillation counting; assay type: ADME, organism-based
[16] = system: Kidney; test: Drug uptake in albino F344/DuCrlCrlj rat kidney assessed as ng equivalent of CS-1036 at 5 mg/kg, po after 168 hrs by liquid scintillation counting; assay type: ADME, organism-based
[17] = system: Spleen; test: Drug uptake in albino F344/DuCrlCrlj rat spleen assessed as ng equivalent of CS-1036 at 5 mg/kg, po after 168 hrs by liquid scintillation counting; assay type: ADME, organism-based
[18] = system: Lung; test: Drug uptake in albino F344/DuCrlCrlj rat lung at 5 mg/kg, po after 72 hrs by liquid scintillation counting; assay type: ADME, organism-based
[19] = system: Kidney; test: Drug uptake in albino F344/DuCrlCrlj rat kidney at 5 mg/kg, po after 72 hrs by liquid scintillation counting; assay type: ADME, organism-based
[20] = Drug uptake in albino F344/DuCrlCrlj rat skeletal muscle at 5 mg/kg, po after 72 hrs by liquid scintillation counting; assay type: ADME, organism-based, Muscle tissue
[21] = system: Zone of skin; test: Drug uptake in albino F344/DuCrlCrlj rat skin assessed as ng equivalent of CS-1036 at 5 mg/kg, po after 4 hrs by liquid scintillation counting; assay type: ADME, organism-based
[22] = Drug uptake in albino F344/DuCrlCrlj rat trachea assessed as ng equivalent of CS-1036 at 5 mg/kg, po after 8 hrs by liquid scintillation counting; assay type: ADME, organism-based
[23] = system: Spleen; test: Drug uptake in albino F344/DuCrlCrlj rat spleen assessed as ng equivalent of CS-1036 at 5 mg/kg, po after 8 hrs by liquid scintillation counting; assay type: ADME, organism-based
[24] = system: Small intestine; test: Drug uptake in albino F344/DuCrlCrlj rat small intestine assessed as ng equivalent of CS-1036 at 5 mg/kg, po after 168 hrs by liquid scintillation counting; assay type: ADME, organism-based
[25] = system: Lung; test: Drug uptake in albino F344/DuCrlCrlj rat lung at 5 mg/kg, po after 168 hrs by liquid scintillation counting; assay type: ADME, organism-based
[26] = system: Cerebellum; test: Drug uptake in albino F344/DuCrlCrlj rat cerebellum at 5 mg/kg, po after 4 hrs by liquid scintillation counting; assay type: ADME, organism-based
[27] = system: Stomach; test: Drug uptake in albino F344/DuCrlCrlj rat stomach at 5 mg/kg, po after 168 hrs by liquid scintillation counting; assay type: ADME, organism-based
[28] = system: Kidney; test: Drug uptake in albino F344/DuCrlCrlj rat kidney assessed as ng equivalent of CS-1036 at 5 mg/kg, po after 24 hrs by liquid scintillation counting; assay type: ADME, organism-based
[29] = system: Adrenal gland; test: Drug uptake in albino F344/DuCrlCrlj rat adrenal gland assessed as ng equivalent of CS-1036 at 5 mg/kg, po after 24 hrs by liquid scintillation counting; assay type: ADME, organism-based
[30] = Drug uptake in albino F344/DuCrlCrlj rat fat assessed as ng equivalent of CS-1036 at 5 mg/kg, po after 24 hrs by liquid scintillation counting; assay type: ADME, organism-based, Adipose tissue
Procedure, shortened: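 Male F344/DuCrlCrlj rats (bought at 7 weeks, acclimatized 5–6 days; 159–167 g; n = 3 per time point) received a single oral dose of [14C]CS-1036 at 5 mg/kg. White adipose tissue was collected after abdominal aortic bleeding at 1, 4, 8, 24, 72, 168 or 336 h. Samples were counted by LSC with external-standard efficiency correction. Results were converted to ng equivalents per g from specific activity and sample weight.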

Q: Which results are given for `C[C@H]1O[C@@H](O[C@H]2[C@H](O)[C@@H](O)[C@@H](O[14C@H]3[14C@H](O)[14CH2]N[14C@@H]3[14CH2]O)O[C@@H]2CO)[C@H](O)[C@@H](O)[C@@H]1O`?
A: Radiolabel recovery [1]: 22.1 ngequiv/ml; Radiolabel recovery [2]: 325 ngequiv/g; Radiolabel recovery [3]: 57.3 ngequiv/g; Radiolabel recovery [4]: 0.23 ngequiv/g; Radiolabel recovery [5]: 1.1 ngequiv/g; Radiolabel recovery [6]: 86500 ngequiv/g; Radiolabel recovery [7]: 16.3 ngequiv/ml; Radiolabel recovery [8]: 4.88 ngequiv/g; Radiolabel recovery [9]: 93 ngequiv/g; Radiolabel recovery [10]: 6.3 ngequiv/g; Radiolabel recovery [11]: 21.1 ngequiv/g; Radiolabel recovery [12]: 70.8 ngequiv/g; Radiolabel recovery [13]: 10.8 ngequiv/g; Radiolabel recovery [14]: 3.3 ngequiv/g; Radiolabel recovery [15]: 31.4 ngequiv/g; Radiolabel recovery [16]: 5.4 ngequiv/g; Radiolabel recovery [17]: 6.2 ngequiv/g; Radiolabel recovery [18]: 51.3 ngequiv/g; Radiolabel recovery [19]: 77.9 ngequiv/g; Radiolabel recovery [20]: 16.5 ngequiv/g; Radiolabel recovery [21]: 9.6 ngequiv/g; Radiolabel recovery [22]: 17.8 ngequiv/g; Radiolabel recovery [23]: 84.1 ngequiv/g; Radiolabel recovery [24]: 5.5 ngequiv/g; Radiolabel recovery [25]: 17.2 ngequiv/g; Radiolabel recovery [26]: 11.2 ngequiv/g; Radiolabel recovery [27]: 23.9 ngequiv/g; Radiolabel recovery [28]: 16 ngequiv/g; Radiolabel recovery [29]: 20.2 ngequiv/g; Radiolabel recovery [30]: 21 ngequiv/g
